Assay results published in ChEMBL document CHEMBL1122415, “Folate antagonists. 20. Synthesis and antitumor and antimalarial properties of trimetrexate and related 6-[(phenylamino)methyl]-2,4-quinazolinediamines” (1983).
“And” between values parts separate entries of the source, which are not always exact repeats. Identical values can stand only once.

Tests used:
Plasmodium berghei [1] = assay: Antimalarial effect against trophozoite-induced Plasmodium berghei in mice (Mus musculus) at 20 mg/kg subcutaneous dose; assay type: functional; conditions: 20 mg/kg
L1210 [2] = assay: Molar concentration required to reduce the number of L1210 cells by 50% after incubation for 2 days; assay type: functional, Mus musculus; conditions: read-out: ID50 (the source's name)
Outline: (§1)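 L1210 leukemia cells in tissue culture exposed to drug for 2 days. ID50 is the molar concentration that reduces L1210 cell number by 50%. Mithramycin is the reference drug.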

Plasmodium berghei [3] = assay: Antimalarial effect against trophozoite-induced Plasmodium berghei in mice (Mus musculus) after subcutaneous dose of 10 mg/kg; assay type: functional; conditions: 10 mg/kg
Plasmodium berghei [4] = assay: Antimalarial effect against trophozoite-induced Plasmodium berghei in mice (Mus musculus) at 40 mg/kg subcutaneous dose; assay type: functional
Plasmodium berghei [5] = assay: Antimalarial effect against trophozoite-induced Plasmodium berghei in mice (Mus musculus) at 5 mg/kg subcutaneous dose; assay type: functional
Mus musculus [6] = assay: Antimalarial effect against trophozoite-induced Plasmodium berghei in mice (Mus musculus) after subcutaneous administration dose of 20 mg/kg; 3 survived after 60 days of post infection; assay type: functional
Mus musculus [7] = species: Mus musculus; assay: Daily dose required for 90% parasitaemia in trophozoite induced Plasmodium berghei in 21 mice; assay type: functional
Outline: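 Oral suppressive test in mice against a normal drug-sensitive P. berghei strain. Drug given continuously in the diet for six consecutive days, with doses as free base equivalent. SD90 is the daily dose (mg/kg) giving 90% suppression of parasitemia versus control mice, estimated graphically on semilog paper.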

Mus musculus [8] = assay: Antimalarial effect against trophozoite-induced Plasmodium berghei in mice (Mus musculus) after subcutaneous administration dose of 160 mg/kg; 4 survived after 60 days of post infection; assay type: functional
Plasmodium berghei [9] = assay: Antimalarial effect against trophozoite-induced Plasmodium berghei in mice (Mus musculus) at 80 mg/kg subcutaneous dose; assay type: functional
Mus musculus [10] = assay: Antimalarial effect against trophozoite-induced Plasmodium berghei in mice (Mus musculus) after subcutaneous administration dose of 160 mg/kg; 3 survived after 60 days of postinfection; assay type: functional
Mus musculus [11] = assay: Antimalarial effect against trophozoite-induced Plasmodium berghei in mice (Mus musculus) after subcutaneous administration dose of 20 mg/kg; assay type: functional
Mus musculus [12] = assay: Antimalarial effect against trophozoite-induced Plasmodium berghei in mice (Mus musculus) after subcutaneous administration dose of 320 mg/kg; assay type: functional
Mus musculus [13] = assay: Antimalarial effect against trophozoite-induced Plasmodium berghei in mice (Mus musculus) after subcutaneous administration dose of 160 mg/kg; assay type: functional
Mus musculus [14] = assay: Antimalarial effect against trophozoite-induced Plasmodium berghei in mice (Mus musculus) after subcutaneous administration dose of 40 mg/kg; assay type: functional
Mus musculus [15] = assay: Antimalarial effect against trophozoite-induced Plasmodium berghei in mice (Mus musculus) after subcutaneous administration dose of 10 mg/kg; assay type: functional
Mus musculus [16] = assay: Antimalarial effect against trophozoite-induced Plasmodium berghei in mice (Mus musculus) after subcutaneous administration dose of 640 mg/kg; assay type: functional
L1210 [17] = assay: Molar concentration required to reduce the number of L1210 cells by 50% after incubation for 2 days (exp 2; assay type: functional; conditions: Mus musculus, L1210, 48 h; read-out: ID50 (the source's name); outline: as §1
Mus musculus [18] = assay: Antimalarial effect against trophozoite-induced Plasmodium berghei in mice (Mus musculus) after subcutaneous administration dose of 5 mg/kg; assay type: functional
Mus musculus [19] = assay: Antimalarial effect against trophozoite-induced Plasmodium berghei in mice (Mus musculus) after subcutaneous administration dose of 2.5 mg/kg; assay type: functional
Mus musculus [20] = assay: Antimalarial effect against trophozoite-induced Plasmodium berghei in mice (Mus musculus) after subcutaneous administration dose of 80 mg/kg; 4 survived after 60 days of post infection; assay type: functional
Mus musculus [21] = assay: Antimalarial effect against trophozoite-induced Plasmodium berghei in mice (Mus musculus) after subcutaneous administration dose of 10 mg/kg; 1 survived after 60 days of post infection; assay type: functional
Mus musculus [22] = assay: Antimalarial effect against trophozoite-induced Plasmodium berghei in mice (Mus musculus) after subcutaneous administration dose of 20 mg/kg; 4 survived after 60 days of postinfection; assay type: functional

Row | Structure (SMILES) | Delta MST (Plasmodium berghei [1]) | IC50 (L1210 [2]; Mus musculus, L1210, 48 h) | IC50 (L1210 [2]) | Delta MST (Plasmodium berghei [3]) | Delta MST (Plasmodium berghei [4]) | Delta MST (Plasmodium berghei [5]) | SD90 (Mus musculus [7]) | Delta MST (Mus musculus [19]) | further results
1 | Cc1c(CN(C=O)c2ccc(Cl)c(Cl)c2)ccc2nc(N)nc(N)c12 | 9.9 days and 9.4 days | 21 nM | 26 nM | 7.7 days and 5.3 days and 3.9 days | 29.9 days | 5.3 days | – | – | Delta MST (Mus musculus [6]): 9.9 days
2 | CC(=O)O.Nc1nc(N)c2cc(CN(N=O)c3ccc(Cl)c(Cl)c3)ccc2n1.O | 6.7 days and 6.8 days | 40 nM | 70 nM | 3.7 days and 4 days | – | 2 days | 0.25 mg/kg/day | – | Delta MST (Mus musculus [8]): 22.8 days; Delta MST (Plasmodium berghei [4]; 40 mg/kg): 9.9 days and 9.8 days; Delta MST (Plasmodium berghei [9]; 80 mg/kg): 12.3 days and 12 days; Delta MST (Mus musculus [10]): 28.7 days
3 | CC(=O)O.Nc1nc(N)c2cc(CNc3cc(Cl)cc(Cl)c3)ccc2n1.O.O | – | 120 nM | 74 nM | – | – | – | 51 mg/kg/day | – | Delta MST (Mus musculus [11]): 0.3 days; Delta MST (Mus musculus [12]): 12.9 days and 6.9 days; Delta MST (Mus musculus [13]): 6.9 days and 4.7 days; Delta MST (Mus musculus [14]): 0.7 days; Delta MST (Mus musculus [15]): 0.3 days; Delta MST (Mus musculus [16]): 13.7 days
4 | CC(=O)O.Nc1nc(N)c2c(Cl)c(CNc3cccc(Br)c3)ccc2n1.O | – | 2.1 nM | – | – | – | – | – | 1.5 days | Delta MST (Mus musculus [11]; 20 mg/kg): 8.5 days and 8.3 days; IC50 (L1210 [17]): 2.2 nM; Delta MST (Mus musculus [18]): 4.7 days; Delta MST (Mus musculus [14]; 40 mg/kg): 11.3 days and 11.5 days and 11.7 days; Delta MST (Mus musculus [15]; 10 mg/kg): 7.3 days and 7.5 days and 4.7 days
5 | CC(=O)O.COc1cc(NCc2ccc3nc(N)nc(N)c3c2C)cc(OC)c1OC.O | 12 days and 11.5 days and 7.1 days | 11 nM | 20 nM | – | 14.7 days | – | 0.44 mg/kg/day | – | Delta MST (Plasmodium berghei [9]): 30.8 days; Delta MST (Mus musculus [20]): 16.3 days and 14.7 days
6 | Cc1c(CN(N=O)c2ccc(Cl)c(Cl)c2)ccc2nc(N)nc(N)c12 | – | 70 nM | 100 nM | – | – | – | 1.15 mg/kg/day | 4.1 days | Delta MST (Mus musculus [21]): 12 days and 11.9 days; Delta MST (Mus musculus [22]): 21.7 days and 24.9 days; Delta MST (Plasmodium berghei [5]; 5 mg/kg): 9.9 days and 10.5 days
